# Sampled rows, rich in hits. Any-hit rate of the full collection: about 1.4%.
# PDI turbidity: inhibitors of human PDI, primary screen, biochemical, turbidity, single point, plate reader; AID 588391, 2011; Protein disulfide-isomerase (Homo sapiens), P07237; 350,000 tested, 0.052% active; inhibition, % at 10 µM; PDI insulin aggregation turbidity, A650, 90 min;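 active means mean inhibition across replicates of 30% or more, whatever share of single replicates reach that level; inconclusive means mean inhibition below 30% while every single replicate reaches 30%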
# ERp5 inh: inhibitors of ERp5-driven insulin aggregation, primary screen, biochemical, turbidity, absorbance 650 nm, single point | Protein disulfide-isomerase A6 (Homo sapiens), Q15084 | 90 min | inhibition, % at 9.99 µM | 350,000 tested, 0.05% active | AID 651711, 2012;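 active means mean replicate inhibition above about 25%, with every replicate also reaching it, limit read from the data, passing the limit was not always enough; inconclusive means only one of those two criteria met; inactive means neither criterion met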
# Target sequence (Q15084 whole entry, looked up): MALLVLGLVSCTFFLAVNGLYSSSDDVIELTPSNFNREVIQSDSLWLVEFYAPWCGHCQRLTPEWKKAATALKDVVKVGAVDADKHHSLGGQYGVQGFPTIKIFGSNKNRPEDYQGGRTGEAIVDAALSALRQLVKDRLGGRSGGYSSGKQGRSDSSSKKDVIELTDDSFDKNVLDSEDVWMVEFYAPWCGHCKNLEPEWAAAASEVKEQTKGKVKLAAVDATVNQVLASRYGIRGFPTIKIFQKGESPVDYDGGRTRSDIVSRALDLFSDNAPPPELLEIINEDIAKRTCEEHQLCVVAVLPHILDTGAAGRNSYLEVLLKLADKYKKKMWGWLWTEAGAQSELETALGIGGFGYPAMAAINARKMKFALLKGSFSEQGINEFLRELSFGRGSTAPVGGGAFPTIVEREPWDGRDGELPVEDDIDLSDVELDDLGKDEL
# HIV Env fusion: inhibitors of HIV-1 Env-driven cell-cell fusion, primary screen, HeLa-JRFL effector, CEM21 target cells, luciferase; AID 651610, 2012; inhibition, % at 12.3 µM; 360,000 tested, 1.1% active;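 active means mean replicate inhibition score of at least 50 and every replicate individually at or above 50; inconclusive means only one of the two criteria met; inactive means mean below 50 and not all replicates reaching 50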;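 further: 0% = plate neutral controls and 100% = maraviroc near 300 nM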
# FN deposition inh: inhibitors of fibronectin matrix deposition, primary screen, AH1F cells, Alexa488-fibronectin fluorescence, plate reader. AH1F fibroblasts, overnight. inhibition, % at 12.6 µM. 350,000 tested, 0.086% active;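 active means mean inhibition across replicates of 30% or more, regardless of how many single replicates reach that level; inconclusive means mean under 30% yet at least half of replicates reach 30%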;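 further: positive control wells lacked labelled fibronectin entirely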
#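 Material: AH1F fibroblasts assembling fluorescent fibronectin matrix; amount: 10000 AH1F cells/well; medium: DMEM, 2% serum; reagent: Alexa488-fibronectin, 24 nM final in well; dosing: single compound dose, delivered by pin transfer; incubation: 1 h adhesion, overnight exposure; detection: fluorescence after three HBSS washes, excitation 485 nm, emission 525 nm; measure: fibronectin deposition inhibition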
# GSIS activator: GLuc luminescence reporter in INS-1E cells, primary screen for activators of glucose-dependent secretion of insulin. activation, % at 16.6 µM. INS-1E GLuc reporter insulin secretion, 2-3 h. 370,000 tested, 0.61% active;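 active means lowest replicate activation of at least 40%, so every replicate reaches that level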;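 further: 0% = median of neutral control wells and 100% = median of IBMX positive control wells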
# * = called active by the depositor; ? = inconclusive; . = not tested or not shown; [ ] = remark or other dose.
SMILES,PDI turbidity,ERp5 inh,HIV Env fusion,FN deposition inh,GSIS activator
CCOC(=O)C1=C(C)NC2=C(C(=O)CCC2)C1c1cn(Cc2ccc(Cl)cc2Cl)nc1-c1ccccc1 (stereo not given),4.4,.,121.4*,0.3,.
COc1ccc(-c2nc(-c3cccnc3)no2)cc1OC,-0.6,1.1,-29.1,-3.4,57.7*
O=C(NCc1ccccn1)c1coc(=O)c(Br)c1,-9.4,.,.,.,101.6*
COc1ccc(S(=O)(=O)N[C@H]2CC[C@H](CC(=O)NCCc3ccccc3)O[C@H]2CO)cc1,.,0.4,-27.6[16.7 µM],2.1,-1.4
COc1cccc(C(=O)NCCSc2c(C)[nH]c3ccccc23)c1OC,4.0,-5.5,3.8,-13.0,-28.8
NC(CCc1ccccc1)c1csc(NC(=O)NCCc2ccccc2)n1 (stereo not given),-0.5,6.1,20.9,-3.8,8.4
CCOC(=O)C(c1ccccc1)C(Nc1ccccc1)c1ccccn1 (stereo not given),2.2,-11.8,14.5,-4.7,8.2
Cc1ccc(S(=O)(=O)N[C@@H]2C=C[C@H](CC(=O)NCCc3ccncc3)O[C@@H]2CO)cc1,.,1.6,8.8[16.7 µM],.,-2.1
O=C(O)CCSc1ncnc2sc(-c3ccccc3)cc12,-3.3,1.9,68.4*,2.8,2.9
CC(=O)c1cccc(Nc2ncnc3ccc(Br)cc23)c1,9.5,1.9,21.2,-16.2,49.0*
Oc1cccc2ccc(Nc3ccccn3)nc12,15.1,.,60.5*,9.6,.
COC(=O)Nc1ccc(S(=O)(=O)N2CCCc3ccccc32)cc1,-1.6,.,59.0*,14.9*,.
COc1ccc(CCN(C)C(=O)c2oc3ccccc3c2C)cc1OC,7.2,0.2,7.6,6.2,105.3*
CC(C)NC(=O)N(C)C[C@@H]1OCCCC[C@@H](C)Oc2ccc(NC(=O)C3CCCCC3)cc2C(=O)N([C@@H](C)CO)C[C@@H]1C,.,3.4,1.2[16.7 µM],1.1,-9.3
CC1(C(=O)NS(=O)(=O)c2ccccc2Cl)CCN1C(=O)CCc1ccc(Cl)cc1Cl (stereo not given),-1.6,-6.5,4.2,-2.7,14.7
COCc1cn(CC[C@@H]2CC[C@H](NC(=O)c3ccncc3)[C@@H](CO)O2)nn1,.,1.4,-16.8[16.7 µM],5.4,3.7
Cc1cc(C)n(-c2nc(NCCN(C)C)c3c4c(sc3n2)CCCC4)n1,0.6,2.7,-34.6,28.8,52.9*
O=C(CCc1ccc(S(=O)(=O)NCCc2ccccc2)cc1)N1CCN(Cc2ccc3c(c2)OCO3)CC1,5.5,.,76.9*,-5.5,.
COc1cccc(-c2ccc3c(c2)[C@H]2[C@H](CCN2C(=O)C2CCC2)[C@@H](CO)N3)c1,.,.,.,6.5,-39.5
CCCNC(=O)C[C@@H]1CC[C@@H]2[C@@H](COc3ccc(NC(=O)c4ccccc4)cc3C(=O)N2C)O1,.,-2.0,-15.7[16.7 µM],0.8,-3.7
Nc1nonc1C(=O)NCCNCc1cc(Br)ccc1OCc1ccc(F)cc1,-1.1,.,67.0*,8.2,.
Cc1ccc(NC(=O)c2cc(N3C(=O)C=CC3=O)ccc2Cl)cc1C,5.9,.,-31.2,-6.0,49.5*
CO[C@@H](CN(C)S(=O)(=O)c1ccccc1)[C@@H](C)CN(C(=O)Nc1ccccc1F)[C@H](C)CO,.,-0.6,.,-1.3,8.1
CC(C)[C@@H](C)NC(=O)N(C)C[C@@H]1OCc2ccccc2-c2ccccc2C(=O)N([C@H](C)CO)C[C@H]1C,.,-3.2,-1.0[16.7 µM],-11.7,4.4
Nc1ccn([C@@H]2O[C@H](CO)[C@@H](O)[C@@H]2O)c(=O)n1,3.6,-3.5,47.0,-2.8,-2.4
SMILES,PDI turbidity,ERp5 inh,HIV Env fusion,FN deposition inh,GSIS activator
COc1ccc(-c2nc(N)ncc2-c2ccc(OC)c(OC)c2)c(O)c1,2.1,2.9,25.3,6.0,48.7*
CCOc1ccc(/C=C/C(=O)Oc2ccccc2)cc1,-2.4,2.6,8.6,-0.4,7.7
COc1ccc(-c2ncncc2-c2ccc(Cl)cc2)c(O)c1,-12.7,?,56.2*,5.3,17.3
COc1ccccc1NC(=O)CSc1nnc(CC(=O)Nc2cccc(C(F)(F)F)c2)n1C,-9.0,.,-70.2,8.4,.
CC(C)NC(=O)N(C)C[C@H]1Oc2cc(C#Cc3ccc(F)cc3)ccc2S(=O)(=O)N([C@@H](C)CO)C[C@H]1C,.,0.8,7.5[16.7 µM],.,-11.4
Cc1cccc(/C=N\Nc2cn[nH]c(=O)c2Cl)c1,-9.2,-2.2,72.7*,5.0,3.1
CC(=O)c1ccc(Nc2ncnc3ccc(Br)cc23)cc1,6.2,1.5,34.7,.,.
C=CCn1c(SC(F)F)nc2scc(-c3ccco3)c2c1=O,-1.3,3.5,-22.4,37.2*,4.8
CCN(CC)c1ccc(C(=C2C=CC(=[N+](CC)CC)C=C2)c2ccccc2)cc1,18.6,12.3,80.6*,37.7*,13.7
Cn1c(=O)c2[nH]cnc2n(C)c1=O,-1.5,1.0,14.3,-9.4,10.8
COc1cc(C(=O)Nc2ccc3c(c2)C(=O)c2ccccc2C3=O)cc(OC)c1OC,-5.6,.,-25.5,.,24.4
COc1ccc(CCN(C)C(=O)COc2cccc(-n3cnnn3)c2)cc1OC,8.3,-1.8,-17.4,3.8,83.2*
CCOc1ccc(OCC)c(NC(=O)CSc2nc3ccccc3c(=O)n2C)c1,-3.4,.,91.0*,.,.
O=Nc1c(O)c2ccccc2c2ccccc12,-18.1,5.9,81.2*,37.9*,-22.5
COc1ccc(-c2ccc(=O)n(CC(=O)NC3CCc4ccccc43)n2)cc1OC (stereo not given),-3.7,-4.0,12.2,9.4,47.2*
C[C@H](CO)N1C[C@H](C)[C@H](CN(C)C(=O)NC2CCCC2)Oc2cc(C#Cc3ccc(F)cc3)ccc2S1(=O)=O,.,-1.9,63.3*[16.7 µM],-3.1,-3.8
C=C1C(=O)C23C(O)C1CCC2C12CCCC(C)(COC(C)=O)C1C(O)C3(O)OC2 (stereo not given),-3.9,5.2,-25.0,29.2,162.0*
Cc1cccc(NC(=O)CSCC(=O)Nc2cc(S(=O)(=O)N3CCOCC3)ccc2N2CCCC2)c1,-1.3,2.2,7.5,.,18.9
C[C@H](CO)N1C[C@H](C)[C@@H](CN(C)Cc2ccccc2)Oc2c(NC(=O)C3CCCCC3)cccc2C1=O,-1.8,-0.9,7.5[16.7 µM],-23.5,-3.2
